From BindingDB's records for doi:10.1021/jm201131n (Academia Sinica, 2011)

Legend:
[1] = target: Glutathione S-transferase P (Homo sapiens, UniProt P09211); test: Inhibition of human GSTP1-1 using GSH as substrate after 3 mins by spectrophotometry
[2] = target: T1, Glutathione S-transferase A2 (Homo sapiens, UniProt P09210); test: Inhibition of human GSTA2 using GSH as substrate after 3 mins by spectrophotometry
T1 sequence (P09210 whole entry): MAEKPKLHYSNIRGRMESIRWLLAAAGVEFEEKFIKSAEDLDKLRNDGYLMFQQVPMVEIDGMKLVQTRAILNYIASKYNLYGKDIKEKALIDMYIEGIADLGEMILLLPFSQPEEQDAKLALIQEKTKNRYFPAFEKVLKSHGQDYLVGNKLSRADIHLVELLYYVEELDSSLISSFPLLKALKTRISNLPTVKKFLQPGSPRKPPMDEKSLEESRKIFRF
How it was run: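 Human GST enzyme preincubated with inhibitor (0–200 μM) in 100 mM potassium phosphate pH 6.5 at 37 °C (GSTM1 at 32 ng). Reaction started with GSH (final 2 mM) and followed at 340 nm for 3 min. IC50 by nonlinear regression, mean ± SEM, n = 3. Percent inhibition at 100 μM is not corrected for glutathione conjugate formation.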

Glutathione S-transferase P, sequence (P09211 whole entry): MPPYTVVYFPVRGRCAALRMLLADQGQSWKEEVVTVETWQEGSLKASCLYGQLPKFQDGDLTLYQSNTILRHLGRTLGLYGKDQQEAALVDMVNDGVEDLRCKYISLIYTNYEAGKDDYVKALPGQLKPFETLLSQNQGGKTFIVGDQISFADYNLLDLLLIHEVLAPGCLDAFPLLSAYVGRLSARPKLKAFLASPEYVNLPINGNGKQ

Structure (SMILES) | IC50 [1] [µM] | IC50 [2] [µM]
CO[C@H]1CC(COC(C)=O)C(=O)C(=O)[C@H]1O (stereo partly specified) | > 100 | > 100
CC(=O)OCC1CC(O)[C@H](O)C(=O)C1=O (stereo partly specified) | > 100 | > 100
CC(=O)OCC1C[C@H](O)[C@H](O)C(=O)C1=O (stereo partly specified) | > 100 | > 100
CO[C@@H]1CC(COC(C)=O)C(=O)C(=O)[C@H]1O (stereo partly specified) | > 100 | > 100
CO[C@]1(C)O[C@H]2[C@H](O)C(C=O)CC(=O)[C@@H]2O[C@@]1(C)OC (stereo partly specified) | – | > 100
CC(=O)OCC1C[C@@H](O)[C@H](O)C(=O)C1=O (stereo partly specified) | > 100 | > 100
